The results in this text go back to ChEMBL document CHEMBL1138346, “BINOL-amino acid conjugates as triggerable carriers of DNA-targeted potent photocytotoxic agents” (J Med Chem, 2007).

pEC50: −log10 of the molar value. The source made the active and inactive calls. The rule behind the calls is not given here.

Series [1] concerns LoVo. Kind of series: Selectivity index, ratio of CC50 for LoVo cells to EC50 for UV irradiated LoVo cells. In kind it is functional, Homo sapiens. An outline of the steps: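 Ratio CC50/EC50 in LoVo cells; both from MTT after 24 h compound exposure (12 nM–200 µM, 1% DMSO), then 24 h more either in the dark or after 30 min irradiation at 360 nm. Mean of three triplicate experiments.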

The subject of series [2] is LoVo. Kind of series: Photocytotoxicity against UV irradiated human LoVo cells after 24 hrs by MTT assay. In kind it is functional, cell-based. An outline of the steps:
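LoVo cells in DMEM/F-12 1:1 with 10% FBS, plated at 1.75 × 10^4 cells/well overnight. Exposed 24 h to 12 nM–200 µM compound (DMSO, 1% final), washed, fresh medium, irradiated 30 min at 360 nm, then 24 h at 37 °C. MTT absorbance at 540 nm, survival relative to solvent controls; EC50 from mean of three experiments in triplicate.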

The subject of series [3] is LoVo. Kind of series: Cytotoxicity against human LoVo cells after 24 hrs by MTT assay. In kind it is functional. In a few lines: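 Dark cytotoxicity (CC50), LoVo human colorectal adenocarcinoma in DMEM/F-12 1:1 with 10% FBS, 37 °C, 5% CO2. 1.75 × 10^4 cells/well plated overnight; compound 12 nM–200 µM in DMSO (1% final) for 24 h, then washed and fresh medium, kept in dark 24 h more at 37 °C. MTT read at 540 nm; mean of three experiments in triplicate.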
For orientation: Formazan colour is commonly taken as a measure of viable cells.

The nature of series [4]: Induction of pBR322 cross-linking after irradiation by alkaline agarose gel assay. To be noted: Escherichia coli. In a few lines: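 pBR322 (0.5 µg/sample) with compound 0.62–80 µM (DMSO stock diluted in water), 50 mM phosphate pH 7.5, irradiated on ice 20 min at 360 nm, 120 W. Run on 1% alkaline agarose (50 mM NaOH, 1 mM EDTA), 12 V, 15–16 h, ethidium bromide stain. Value is lowest concentration giving interstrand cross-link band.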

Series [5] has as its system Escherichia coli. As to the kind of experiment: Induction of pBR322 cross-linking after irradiation at 20 mM at pH 5.5 by alkaline agarose gel assay.
For series [6], the system named is Escherichia coli. As to the kind of experiment: Induction of pBR322 cross-linking in absence of irradiation by alkaline agarose gel assay.
Series [7] is described as follows: Partition coefficient, log P of the compound. In kind it is physicochemical. To be noted: octanol/water. In a few lines: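 Calculated log P of neutral form by Crippen fragmentation method.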
The mark [8] stands for this setting: Homo sapiens, LoVo, light or radiation study, 24 h.

Turning to `COC(=O)[C@@H]1CCCN1Cc1cc2ccccc2c(-c2c(O)c(CN3CCC[C@H]3C(=O)OC)cc3ccccc23)c1O` (stereo in doubt; (R,S,S)-5) [listing 1 of 2 here], in the series on LoVo [1], the “Ratio CC50/EC50” value was more than 860. For the same molecule, in the series on LoVo [2] (setting [8]), the pEC50 is 6.64. In the series with LoVo [3], this molecule had a CC50 of more than 200 µM.
For `O=C(O)[C@@H]1CCCN1Cc1cc2ccccc2c(-c2c(O)c(CN3CCC[C@H]3C(=O)O)cc3ccccc23)c1O` (stereo in doubt; (R,S,S)-6) [listing 1 of 2 here], the Minimum concentration for DNA interstrand cross-linking in series [4] was 2.5 µM. In the series on Escherichia coli [5], the result was Active. Moreover, in the series on Escherichia coli [6], the outcome was inactive.
The molecule `O=C(O)[C@@H]1CCCN1Cc1cc2ccccc2c(-c2c(O)c(CN3CCC[C@H]3C(=O)O)cc3ccccc23)c1O` (stereo in doubt; (R,S,S)-6) [listing 2 of 2 here] showed a pEC50 in the series on LoVo [2] (setting [8]) of less than 3.70. Also, in the series on LoVo [3], the CC50 is more than 200 µM.
With `Cc1cc2cc3c(C)cc(=O)oc3c(C)c2o1` [TRIOXSALEN], the “Ratio CC50/EC50” value in the series with LoVo [1] was more than 210. This molecule also had a Minimum concentration for DNA interstrand cross-linking in series [4] of less than 0.5 µM. Moreover, the pEC50 with LoVo [2] (setting [8]) was 6.03. The molecule also registered a CC50 with LoVo [3] of more than 200 µM. In addition, the logP in series [7] amounted to 2.44. For the same molecule, the outcome with Escherichia coli [6] was inactive.
`O=C(O)[C@@H]1CCCN1Cc1cc2ccccc2c(-c2c(O)c(CN3CCC[C@H]3C(=O)O)cc3ccccc23)c1O` (stereo in doubt; (S,S,S)-6) [listing 1 of 2 here] gave a Minimum concentration for DNA interstrand cross-linking in series [4] of 2.5 µM. In addition, the outcome in the series with Escherichia coli [5] was Active. The outcome in the series on Escherichia coli [6] was inactive.
Take `COC(=O)[C@@H](NCc1cc2ccccc2c(-c2c(O)c(CN[C@H](C(=O)OC)C(C)C)cc3ccccc23)c1O)C(C)C`: the “Ratio CC50/EC50” value with LoVo [1] is 108. This molecule also returned a Minimum concentration for DNA interstrand cross-linking in series [4] of 5 µM. This molecule gave a pEC50 in the series with LoVo [2] (setting [8]) of 6.89. The molecule further came in with a CC50 in the series with LoVo [3] of 14 µM. Besides, the logP in series [7] came out at 6.15. For the same molecule, the result in the series with Escherichia coli [6] was inactive.
Turning to `COC(=O)[C@@H]1CCCN1Cc1cc2ccccc2c(-c2c(O)c(CN3CCC[C@H]3C(=O)OC)cc3ccccc23)c1O` (stereo in doubt; (S,S,S)-5) [listing 1 of 2 here], in the series on LoVo [1], the “Ratio CC50/EC50” value is recorded as more than 900. The molecule further had a pEC50 with LoVo [2] (lovo) of 6.66. The same molecule returned a logP in series [7] of 4.81.
The molecule `O=C(O)[C@@H]1CCCN1Cc1cc2ccccc2c(-c2c(O)c(CN3CCC[C@H]3C(=O)O)cc3ccccc23)c1O` (stereo in doubt; (S,S,S)-6) [listing 2 of 2 here] yielded a logP in series [7] of 4.28.
Take `COC(=O)[C@@H]1CCCN1Cc1cc2ccccc2c(-c2c(O)c(CN3CCC[C@H]3C(=O)OC)cc3ccccc23)c1O` (stereo in doubt; (S,S,S)-5) [listing 2 of 2 here]: the Minimum concentration for DNA interstrand cross-linking in series [4] worked out at 20 µM. In addition, the outcome in the series with Escherichia coli [6] was inactive.
The molecule `C[N+](C)(C)Cc1cc2ccccc2c(-c2c(O)c(C[N+](C)(C)C)cc3ccccc23)c1O` gave a Minimum concentration for DNA interstrand cross-linking in series [4] of 1.25 µM. The molecule further showed a negative-log EC50 (pEC50) in the series on LoVo [2] (setting [8]) of less than 3.70. Further, the CC50 in the series on LoVo [3] is more than 200 µM. Besides, in the series on Escherichia coli [6], the result was inactive.
On to `NCCCC[C@H](NCc1cc2ccccc2c(-c2c(O)c(CN[C@@H](CCCCN)C(=O)O)cc3ccccc23)c1O)C(=O)O`, for which, in series [4], the Minimum concentration for DNA interstrand cross-linking was found to be 20 µM. In addition, the pEC50 in the series on LoVo [2] (setting [8]) was less than 3.70. In the series on LoVo [3], the CC50 is more than 200 µM. In series [7], this molecule showed a logP of 3.34. The outcome in the series with Escherichia coli [5] was Active. The outcome in the series with Escherichia coli [6] was inactive.
With `COC(=O)[C@H](C)NCc1cc2ccccc2c(-c2c(O)c(CN[C@@H](C)C(=O)OC)cc3ccccc23)c1O`, the “Ratio CC50/EC50” value in the series with LoVo [1] is on record as 0.4. The molecule also came in with a Minimum concentration for DNA interstrand cross-linking in series [4] of more than 40 µM. Moreover, the pEC50 with LoVo [2] (setting [8]) is 5.40. For the same molecule, it took 1.5 µM to reach half-maximal cytotoxicity in the series on LoVo [3] (CC50). The molecule also returned a logP in series [7] of 4.38. In the series on Escherichia coli [6], the result was inactive.
As for `COC(=O)[C@@H]1CCCN1Cc1cc2ccccc2c(-c2c(O)c(CN3CCC[C@H]3C(=O)OC)cc3ccccc23)c1O` (stereo in doubt; (R,S,S)-5) [listing 2 of 2 here], in series [4], the Minimum concentration for DNA interstrand cross-linking amounted to 20 µM. In the series with Escherichia coli [6], the result was inactive.

Usually pEC50 stands for −log10 of the EC50, conventionally taken in molar units. Low readings indicate a large EC50, high ones a small EC50. One may read the CC50 as the concentration that lowers cell viability or growth by half. What is called logP is a log measure of how a compound divides between an organic and an aqueous phase. Low readings indicate lower lipophilicity, high ones higher lipophilicity.
